Screening data deposited in PubChem BioAssay by several laboratories.
DNA FID counter: fluorescent intercalator displacement, NS3 helicase counter-screen. DNA fluorescent intercalator displacement, fluorescence. inhibition, % at 7.9 µM. 290,000 tested, 0.17% active. AID 1845; in the data active means inhibition above about 37%;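 further: 0% = vehicle and 100% = reference compound; higher means more ethidium bromide displaced from hairpin DNA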
core dimer inh: HCV core protein dimerization inhibition. inhibition, % at 5 µM. 300,000 tested, 0.33% active. TR-FRET GST/Flag-core106 dimerization, 1536-well;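 active means inhibition above the mean of all tested compounds plus 3 SD, set per screening campaign, cut at about 45% in these data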
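Material: GST/Flag-tagged HCV core106 proteins. Incubation: 4 h, 22.5 °C incubation. Read-out basis: inhibition (%) from 671 over 617 nm ratio. Measured by: TR-FRET, excitation 340 nm, emission 617 and 671 nm.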
CendR NRP1 mod: NRP-1/CendR interaction modulation. FAM-RPARPAR peptide binding to NRP-1, fluorescence polarization. inhibition, % at 25 µM. 360,000 tested, 0.85% active. AID 602438;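 active means inhibition or corrected inhibition above about 18%, plus a signal ratio from 0.5 to 1.5, limit read from the data, passing the limit was not always enough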
MEX-5 binding: C. elegans MEX-5 TCR-2 RNA binding activity. MEX-5/FITC-TCR2 RNA binding, fluorescence polarization; active compounds read low. activity score (negative = inhibition of binding), % at 10 µM. 300,000 tested, 0.38% active;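 active means inhibition past about -25% in most replicates, and total fluorescence under double the plate's negative control median, limit read from the data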;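 further: 0% = DMSO and -100% = 5 µM competing unlabeled TCR2 RNA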
Target sequence (Q9XUB2 whole entry, looked up): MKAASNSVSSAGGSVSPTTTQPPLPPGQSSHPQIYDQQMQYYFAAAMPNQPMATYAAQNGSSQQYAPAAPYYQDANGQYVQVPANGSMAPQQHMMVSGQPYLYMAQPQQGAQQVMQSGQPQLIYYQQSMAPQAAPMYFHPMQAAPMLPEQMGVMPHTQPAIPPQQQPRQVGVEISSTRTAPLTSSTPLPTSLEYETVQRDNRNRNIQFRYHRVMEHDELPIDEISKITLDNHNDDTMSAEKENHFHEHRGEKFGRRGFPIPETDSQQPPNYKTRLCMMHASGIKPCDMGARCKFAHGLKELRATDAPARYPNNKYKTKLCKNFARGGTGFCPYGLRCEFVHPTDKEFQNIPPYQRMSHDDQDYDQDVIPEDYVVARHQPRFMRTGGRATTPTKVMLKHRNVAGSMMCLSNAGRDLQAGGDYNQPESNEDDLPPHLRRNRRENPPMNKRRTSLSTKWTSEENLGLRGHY
Active calls of the source: *; . = not tested or not shown. Rows were chosen to be rich in hits. Some 1.5% of all compounds tested hit in one or more screens of this group.

SMILES	DNA FID counter	core dimer inh	CendR NRP1 mod	MEX-5 binding
CCCNC(=S)Nc1cccc(C(F)(F)F)c1	3	-10	25*	0
C#CCOCCOCCOCCNc1nc(N2CCN(C(=O)[C@H](CCCCN)n3cc([C@@H](N)CC(C)C)nn3)CC2)nc(N2CCN(C(=O)[C@H](Cc3ccc(O)cc3)n3cc([C@@H](N)CC(C)C)nn3)CC2)n1	44*	-19	.	3
NC(=S)NN=C1c2cc(OCCN3CCOCC3)ccc2-c2ccc(OCCN3CCOCC3)cc21	54*	-19	2	-4
CCC(OC(=O)c1cccs1)C(=O)NCc1ccco1 (stereo unspecified)	-2	0	-3	-1
COC(=O)c1ccc2c(c1O)C(=O)c1ccccc1C2=O	8	-4	-9	-1
Cc1ccc(C(=O)CSc2cc(C)[nH]c(=O)n2)cc1	-30	64*	-70	1
COc1cccc2cc(C(C)N(CCCN3CCOCC3)C(=S)Nc3cc(C)cc(C)c3)oc12 (stereo unspecified)	12	2	-4	-1
c1ccc(CN2CCC3CC2c2cc(N4CCOCC4)ccc23)cc1 (stereo unspecified)	.	.	6	.
COc1ccc(OCCC(=O)OCC(=O)NCc2ccco2)cc1	-6	85*	-5	-1
COc1ccc(N2C(=O)C3C4C=CC(C5CC45)C3C2=O)c([N+](=O)[O-])c1 (stereo unspecified)	3	9	33*	2
O=C(NCCN1CCC(n2c(=O)[nH]c3ccccc32)CC1)c1ccccc1C(F)(F)F	.	.	8	.
COc1cc(CNc2ncnc3c2ncn3[C@H]2CN(CCN3CCOCC3)C[C@@H](CO)O2)cc(OC)c1OC	.	.	13	.
N#Cc1ccc(CC(=O)c2ccccc2)[nH]c1=O	.	.	-15	.
CNC(=S)N1N=C(c2ccc(Br)cc2)CC1c1ccc(N(C)C)cc1 (stereo unspecified)	-17	-45	32*	13
O=C(NCc1ccccc1)C(c1cccc2ccccc12)n1c(=O)c(-c2ccccc2)nc2ccccc21 (stereo unspecified)	.	.	-13	.
Fc1cnc(N2CCOCC2)nc1N1CCOCC1	-4	-4	21*	0
Cc1cccc2sc(NC(=O)C3CCN(S(=O)(=O)c4cc([N+](=O)[O-])ccc4Cl)CC3)nc12	4	49*	-5	-2
CCCCCc1ccc(OCCOCCn2c[n+](C)c3ccccc32)c(CCCCC)c1	37*	.	1	0
CCCCNC(=O)C1(C)CCCCN1C(=O)c1ccno1 (stereo unspecified)	.	.	-13	.
COc1cccc(-c2ncc3ccccc3c2COC(=O)c2ccc(C(F)(F)F)cc2)c1	.	.	29*	.
CN(C)Cc1csc(NC(=O)Nc2ccccc2Cc2ccccc2)n1	.	.	4	.
CSc1nc(N(C)CCO)c2sc3nc(-c4ccco4)c4c(c3c2n1)CCC4	-22	80*	-12	-3
CCCCCCCCCOC(=O)C(CC(=O)O)N1CCOCC1 (stereo unspecified)	-26	0	32*	-1
Cc1cc(O)c(-c2cc(O)c(C)cc2O)cc1O	4	-50	4	-80*
CCNC(=O)NC(=O)CSc1ccc2ccccc2c1	-5	0	1	0
SMILES	DNA FID counter	core dimer inh	CendR NRP1 mod	MEX-5 binding
COc1ccc(Cn2cc(CN3CC(N4CCCC4)CS3(=O)=O)nn2)cc1 (stereo unspecified)	.	.	16	.
CCCS(=O)(=O)NC(=O)C1(C)CCCN(C(=O)c2c(OC)cccc2OC)C1 (stereo unspecified)	.	.	1	.
COc1ccc(/C=C2\C(=O)N(c3nc(-c4ccc(Br)cc4)cs3)N=C2c2ccccc2)cc1	-12	.	.	.
CCN(CC)CCCNc1ccc2ncn3c4ccc(O)cc4c(=O)c1c23	.	.	145	.
CC(Oc1ccccc1)C(=O)NC1=NCCS1 (stereo unspecified)	-5	-5	33*	0
Cc1ccc2nc(-c3ccc(O)c(O)c3)cn2c1	8	-10	-5	-48*
CCC1CCCCN1S(=O)(=O)c1ccc(C(=O)N(CCCN(C)C)c2nc3cc4c(cc3s2)OCO4)cc1 (stereo unspecified)	39*	0	2	-1
O=C(COc1ccc(S(=O)(=O)N2CCCC2)cc1)Nc1ccc2c(c1)OCCO2	-17	6	36*	-8
CCOc1cc(/C=C2\C(=O)N(c3nc(-c4ccc(Br)cc4)cs3)N=C2c2ccccc2)ccc1O	-19	55*	-274	-3
CCC/C=C/c1ccc(CN2C(C(C)C)C(=O)N(Cc3cn(Cc4ccco4)nn3)CCS2(=O)=O)cc1 (stereo unspecified)	.	.	1	.
Cc1cc(NC(=O)CCC(=O)N(Cc2ccco2)C2(C(=O)NC3CCCC3)CCCCC2)no1	-41	-7	19*	0
O=C(NC1CCCCC1)C1c2ccccc2OCC(=O)N1CC(F)(F)F (stereo unspecified)	.	.	15	.
CC(C)OC(=O)c1c2c(n3ccccc13)C(=O)c1ccccc1C2=O	5	-7	136	-31*
Cc1ccc(C(=O)OCC(=O)NCCNC(=O)COC(=O)c2ccc(C)s2)s1	.	-2	-10	-1
Cc1ccc(C)c(Cc2c(C)nc(C)[nH]c2=O)c1	2	1	0	-1
COC(=O)c1ccccc1NS(=O)(=O)c1ccc(NC(C)=O)cc1	-3	-6	35*	1
CCC(Oc1ccccc1)C(=O)Nc1ccccn1 (stereo unspecified)	-3	4	11	-35*
Cc1cc(C)c(S(=O)(=O)/N=C2\C=C(NS(=O)(=O)c3ccccc3)C(=O)c3ccccc32)c(C)c1	14	2	28*	2
Cc1cccc(-n2ccc(=O)c(C(=O)Nc3ccc(S(=O)(=O)Nc4onc(C)c4C)cc3)n2)c1	-19	-4	36*	-3
O=C(O)c1ccccc1NS(=O)(=O)c1cccc(-n2sc3ccccc3c2=O)c1	6	-2	-98	-50*
CCCc1cc(=O)oc2c(C)c(OCC(=O)N3CCC[C@@H]3C(=O)O)ccc12	-32	1	3	0
CN(Cc1ccc(Cl)cc1)C(CCc1ccccc1)C(=O)NC1CCCCC1 (stereo unspecified)	.	.	20*	.
CN1/C(=C/C(=O)COC(=O)C2COc3ccccc3O2)C(C)(C)c2ccccc21 (stereo unspecified)	.	.	7	.
COc1ccccc1NC(=O)c1sc2nc(Cc3ccccc3)cc(C(F)(F)F)c2c1N	0	-3	132	-143*
Nc1ccn([C@@H]2O[C@H](C(=O)N3CCSC3)[C@@H](O)[C@H]2O)c(=O)n1	.	.	13	.
SMILES	DNA FID counter	core dimer inh	CendR NRP1 mod	MEX-5 binding
CN(C)CCNC(=O)c1ccc(Sc2ccc(Br)cc2)c([N+](=O)[O-])c1	39*	-6	-3	0
Cc1ccc(NC2=C/C(=N\S(=O)(=O)c3cccs3)c3ccccc3C2=O)c(C)c1	3	52*	12	-1
Cc1cc(Br)cn2c(Cc3ccsc3)c(C3CCCCC3)nc12	.	.	35*	.
CCOc1ccc2c(c1)/C(=N/N1C(=O)c3ccccc3C1=O)C(=O)N2	-14	-10	-1	-1
Cc1ccc(C)c(NC(=O)c2ccc3ccccc3n2)c1	-2	1	2	-1
CCOC(=O)c1c(C)n(C)c2cc(OCCN(CC)CC)ccc12	5	4	1	3
COC(=O)Cc1ccc(OC2(C)CCN(Cc3ccccc3)C2)cc1 (stereo unspecified)	.	.	1	.
CC1(C(=O)NS(=O)(=O)c2cccs2)CCN1C(=O)c1ccccc1 (stereo unspecified)	.	.	9	.
